Test results published in ChEMBL document CHEMBL1148785, “Second generation tetrahydroquinoline-based protein farnesyltransferase inhibitors as antimalarials” (J Med Chem, 2007).
Where “and” joins values, the source holds several entries; their conditions need not be identical. Identical values can stand only once.

Assays:
[1] = system: Plasmodium falciparum; assay: Inhibition of Plasmodium falciparum protein farnesyltransferase at 0.5 nM by scintillation proximity assay
[2] = system: Plasmodium falciparum; assay: Inhibition of Plasmodium falciparum protein farnesyltransferase at 5 nM by scintillation proximity assay
[3] = system: Plasmodium falciparum; assay: Antimalarial activity against Plasmodium falciparum 3D7; format: functional; settings: read-out: ED50 (the source's name)
Procedure, shortened: (§1)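 Asynchronous culture in type A+ erythrocytes at 0.5% parasitemia and 0.5% hematocrit, grown in RPMI-1640 with 20% heat-inactivated human A+ plasma. Compound was serially diluted from a top final 5 µM, with DMSO vehicle as 100% growth. Plates ran 48 h at 37 °C under 5% CO2/5% O2/90% N2, then [3H]-hypoxanthine (0.3 µCi) for 24 h. Filter-harvested counts were corrected for the uninfected-RBC background. ED50 by linear regression; duplicates averaged.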

[4] = system: Plasmodium falciparum; assay: Antimalarial activity against Plasmodium falciparum K1; format: functional; settings: read-out: ED50 (the source's name); procedure, shortened: as §1
[5] = system: Plasmodium falciparum; assay: Inhibition of Plasmodium falciparum protein farnesyltransferase at 50 nM by scintillation proximity assay

Structure (SMILES) | inhibition [1] [%] | inhibition [2] [%] | EC50 ([3]; Plasmodium falciparum, 3D7) [nM] | EC50 ([4]; Plasmodium falciparum, K1) [nM] | inhibition [5] | EC50 [4] [nM] | EC50 [3] [nM]
CN(C)CC(=O)N(Cc1ccccc1F)C1Cc2cc(C#N)ccc2N(Cc2cncn2C)C1 (stereo not given) | 0 | 16 | 2700 |  |  |  | 
Cn1cncc1CN1CC(N(Cc2ccc(Br)cc2)S(=O)(=O)c2ccccn2)Cc2cc(C#N)ccc21 (stereo not given) |  | 15 | 520 | 750 | 66% |  | 
Cn1cncc1CN1CC(N(CC(N)=O)S(=O)(=O)c2ccccn2)Cc2cc(C#N)ccc21 (stereo not given) |  | 37 | 1600 | 2200 | 82% |  | 
COC(=O)N(Cc1ccccc1F)C1Cc2cc(C#N)ccc2N(Cc2cncn2C)C1 (stereo not given) | 6 | 9 | 2900 |  | 26% |  | 
Cc1c(S(=O)(=O)N(Cc2cc(Br)ccc2F)C2Cc3cc(C#N)ccc3N(Cc3cncn3C)C2)ncn1C (stereo not given) | 13 | 87 | 850 |  | 98% |  | 
Cn1cnc(S(=O)(=O)N(Cc2ccccc2F)C2Cc3cc(C#N)ccc3N(Cc3cncn3C)C2)c1 (stereo in doubt; 212) [listing 1 of 2 here] |  |  |  |  |  | 500 | 580
Cn1cncc1CN1CC(N(CC2CCNCC2)S(=O)(=O)c2ccccn2)Cc2cc(C#N)ccc21 (stereo not given) | 0 | 6 |  |  | 18% |  | 
CCS(=O)(=O)c1ccc(CN(C2Cc3cc(C#N)ccc3N(Cc3cncn3C)C2)S(=O)(=O)c2ncn(C)c2C)cc1 (stereo not given) | 10 | 76 | 640 |  | 97% |  | 
Cn1cncc1CN1CC(N(Cc2ccc(C(F)(F)F)o2)S(=O)(=O)c2ccccn2)Cc2cc(C#N)ccc21 (stereo not given) |  | 39 | 750 | 690 | 84% |  | 
COC(=O)c1ccc(CN(C2Cc3cc(C#N)ccc3N(Cc3cncn3C)C2)S(=O)(=O)c2cn(C)cn2)cc1 (stereo not given) | 1 | 10 |  |  | 62% |  | 
Cn1cnc(CN2CC(N(CC3CCN(C(=O)OC(C)(C)C)CC3)S(=O)(=O)c3ccccn3)Cc3cc(-c4ccccc4)ccc32)c1 (stereo not given) | 0 | 15 | 2700 |  | 22% |  | 
Cn1cncc1CN1CC(N(CCN2C(=O)c3ccccc3C2=O)S(=O)(=O)c2ccccn2)Cc2cc(C#N)ccc21 (stereo not given) | 46 | 77 | 1880 |  | 96% |  | 
Cn1cnc(S(=O)(=O)N(Cc2ccccc2F)C2Cc3cc(C#N)ccc3N(Cc3cncn3C)C2)c1 (stereo in doubt; 110) [listing 1 of 2 here] |  |  |  |  |  | 18 | 18
Cn1cncc1CN1CC(N(Cc2cccc(-n3cncn3)c2)S(=O)(=O)c2ccccn2)Cc2cc(C#N)ccc21 (stereo not given) |  | 11 | 450 | 590 | 53% |  | 
Cc1ccsc1S(=O)(=O)N(Cc1ccc(S(C)(=O)=O)cc1)C1Cc2cc(C#N)ccc2N(Cc2cncn2C)C1 (stereo not given) | 13 | 55 | 830 |  | 97% |  | 
COC(=O)N1CCC(CN(C2Cc3cc(C#N)ccc3N(Cc3cncn3C)C2)S(=O)(=O)c2ccccn2)CC1 (stereo not given) |  |  |  |  | 98% and 100% (2×) |  | 
Cn1cncc1CN1CC(N(Cc2ccc(S(C)(=O)=O)cc2)S(=O)(=O)c2cccc(F)c2)Cc2cc(C#N)ccc21 (stereo not given) | 8 | 67 | 600 |  | 96% |  | 
Cn1cnc(S(=O)(=O)N(Cc2ccccc2F)C2Cc3cc(C#N)ccc3N(Cc3cncn3C)C2)c1 (stereo in doubt; 212) [listing 2 of 2 here] | 12 | 76 |  |  | 96% |  | 
Cn1cnc(CN2CC(N(CC3CCN(C(=O)OC(C)(C)C)CC3)S(=O)(=O)c3cn(C)cn3)Cc3cc(-c4ccccc4)ccc32)c1 (stereo not given) | 0 | 10 | 860 |  | 33% |  | 
CNC(=O)c1ccc2c(c1)CC(N(CC(=O)NC(C)(C)C)S(=O)(=O)c1cn(C)cn1)CN2Cc1cncn1C (stereo not given) | 12 | 20 | 1200 |  | 69% |  | 
Cn1cnc(S(=O)(=O)N(CC(=O)NC(C)(C)C)C2Cc3cc(C(=O)NCc4ccccc4)ccc3N(Cc3cncn3C)C2)c1 (stereo not given) | 0 | 1 | 4600 |  | 59% |  | 
CCC(C)NC(=O)c1ccc2c(c1)CC(N(CC(=O)NC(C)(C)C)S(=O)(=O)c1cn(C)cn1)CN2Cc1cncn1C (stereo not given) | 0 | 2 | > 5000 |  | 35% |  | 
Cn1cnc(S(=O)(=O)N(Cc2ccccc2F)C2Cc3cc(C#N)ccc3N(Cc3cncn3C)C2)c1 (stereo in doubt; 110) [listing 2 of 2 here] | 65 | 99 |  |  | 100% |  | 
Cn1cnc(S(=O)(=O)N(Cc2ccc(S(=O)(=O)c3ccccc3)cc2)C2Cc3cc(C#N)ccc3N(Cc3cncn3C)C2)c1 (stereo not given) | 30 | 90 | 390 |  | 99% |  | 

Second part, the compound after the results:

inhibition [1] [%] | inhibition [2] [%] | EC50 ([3]; Plasmodium falciparum, 3D7) [nM] | EC50 ([4]; Plasmodium falciparum, K1) [nM] | inhibition [5] | EC50 [4] [nM] | EC50 [3] [nM] | Structure (SMILES)
13 | 66 | 340 |  |  |  |  | Cn1cncc1CN1CC(N(Cc2ccccc2F)C(=O)c2cnns2)Cc2cc(C#N)ccc21 (stereo not given)
 | 89 | 105 | 490 | 95% |  |  | Cn1cncc1CN1CC(N(Cc2cccnc2)S(=O)(=O)c2ccccn2)Cc2cc(C#N)ccc21 (stereo not given)
39 | 88 | 75 |  |  |  |  | Cn1cncc1CN1CC(N(Cc2ccccc2F)C(=O)c2c[nH]cn2)Cc2cc(C#N)ccc21 (stereo not given)
 | 69 | 143 | 617 | 97% |  |  | Cn1cncc1CN1CC(N(Cc2cccc(-n3cccc3)c2)S(=O)(=O)c2ccccn2)Cc2cc(C#N)ccc21 (stereo not given)
 | 54 | 330 | 340 | 93% |  |  | Cn1cnc(S(=O)(=O)N(Cc2ccc(-n3cncn3)cc2)C2Cc3cc(C#N)ccc3N(Cc3cncn3C)C2)c1 (stereo not given)
15 | 67 | 38 |  | 96% |  |  | COC(=O)N1CCC(CN(C2Cc3cc(C#N)ccc3N(Cc3cncn3C)C2)S(=O)(=O)c2nccn2C)CC1 (stereo not given)
77 | 100 | 40 |  | 100% |  |  | CCS(=O)(=O)c1ccc(CN(C2Cc3cc(C#N)ccc3N(Cc3cncn3C)C2)S(=O)(=O)c2cn(C)cn2)cc1 (stereo not given)
 |  | 120 |  | 93% |  |  | Cn1cnc(S(=O)(=O)N(Cc2ccccc2)C2Cc3cc(C#N)ccc3N(Cc3cnc[nH]3)C2)c1 (stereo not given)
 | 97 | 14 | 18 | 98% |  |  | Cn1cnc(S(=O)(=O)N(CCN2C(=O)c3ccccc3C2=O)C2Cc3cc(C#N)ccc3N(Cc3cncn3C)C2)c1 (stereo not given)
25 | 84 | 230 |  | 99% |  |  | COC(=O)NCCCCN(C1Cc2cc(C#N)ccc2N(Cc2cncn2C)C1)S(=O)(=O)c1ccccn1 (stereo not given)
48 | 93 | 100 |  | 99% |  |  | COC(=O)N1CCC(CN(C2Cc3cc(C#N)ccc3N(Cc3cncn3C)C2)S(=O)(=O)c2cccnc2)CC1 (stereo not given)
 |  | 120 |  | 94% |  |  | C=C(Br)CN(C1Cc2cc(C#N)ccc2N(Cc2cnc[nH]2)C1)S(=O)(=O)c1cn(C)cn1 (stereo not given)
11 | 19 | 290 |  | 56% |  |  | COCC(=O)N(Cc1ccccc1F)C1Cc2cc(C#N)ccc2N(Cc2cncn2C)C1 (stereo not given)
